# Assay outcomes as filed in PubChem BioAssay.
# Neddyl block = blocks human cullin neddylation; P61081+Q13564; TR-FRET cullin neddylation, biochemical; calls only at 25 µM; 360,000 compounds, 0.58% hits; in the data active means inhibition above about 36%
# Target sequence (P61081 whole entry, looked up): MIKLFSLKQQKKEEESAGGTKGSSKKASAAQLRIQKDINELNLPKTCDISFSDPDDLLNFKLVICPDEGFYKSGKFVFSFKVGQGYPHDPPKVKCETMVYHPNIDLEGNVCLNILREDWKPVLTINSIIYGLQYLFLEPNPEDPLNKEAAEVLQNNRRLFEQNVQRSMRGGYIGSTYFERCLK
# Target sequence (Q13564 whole entry, looked up): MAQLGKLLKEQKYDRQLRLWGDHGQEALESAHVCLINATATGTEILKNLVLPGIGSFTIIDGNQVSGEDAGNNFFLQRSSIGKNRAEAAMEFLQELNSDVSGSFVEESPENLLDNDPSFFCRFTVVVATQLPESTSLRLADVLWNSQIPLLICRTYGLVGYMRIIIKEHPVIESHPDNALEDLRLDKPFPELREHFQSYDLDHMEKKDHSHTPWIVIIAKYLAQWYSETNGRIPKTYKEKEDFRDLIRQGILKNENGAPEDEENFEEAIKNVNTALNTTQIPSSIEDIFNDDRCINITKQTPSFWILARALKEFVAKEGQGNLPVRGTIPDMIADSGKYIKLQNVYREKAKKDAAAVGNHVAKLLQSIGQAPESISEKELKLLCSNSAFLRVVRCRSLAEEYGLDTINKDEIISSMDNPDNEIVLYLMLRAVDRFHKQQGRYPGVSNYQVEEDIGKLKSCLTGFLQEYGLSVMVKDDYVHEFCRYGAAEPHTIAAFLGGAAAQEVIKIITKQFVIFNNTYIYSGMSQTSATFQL
# DNA FID counter = fluorescent intercalator displacement, NS3 helicase counter-screen. DNA fluorescent intercalator displacement, fluorescence. 290,000 compounds, 0.17% hits. inhibition, % at 7.9 µM; in the data active means inhibition above about 37%;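 further: 0% = vehicle and 100% = reference compound; higher means more ethidium bromide displaced from hairpin DNA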
# RAD52 anneal inh = blocks human RAD52 DNA annealing. inhibition, % at 18.7 µM. 360,000 compounds, 0.46% hits. P43351. recombinant RAD52 DNA annealing, FRET fluorescence;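 active means every replicate showing at least 50% inhibition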
# RAD54 branch = inhibitors of human RAD54 branch migration; Q92698; RAD54 Holliday junction branch migration, FAM/BHQ fluorescence; inhibition, % at 10.4 µM; 360,000 compounds, 0.14% hits; AID 602329;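 active means mean normalized replicate activity at least 40 and at least half of replicates scoring 40 or more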;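 further: 0% = median of neutral control wells and 100% = median of positive control wells; inhibitors cause a drop in the FAM fluorescence signal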
# Apaf-1 inh = blocks human Apaf-1 apoptosome activity; O14727; reconstituted apoptosome caspase-3 activity, DEVD-Rh110 fluorescence; inhibition, % at 20 µM; 330,000 compounds, 0.71% hits; active means inhibition of at least 40% at 20 µM;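 further: plate controls were DMSO wells for no effect and DEVD-CHO caspase inhibitor wells for full effect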
#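 Medium: Hepes buffer, pH 7.5 / System: biochemical Apaf-1 apoptosome reconstitution / Measured by: Rh110 fluorescence, excitation 480 nm, emission 540 nm / Times: compound with Apaf-1, dATP, procaspase-3 30 min, then 50 min reaction, room temperature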
# UBC13 inh = blocks human UBC13 polyubiquitin chain formation; P61088; TR-FRET; inhibition, % at 20 µM; 330,000 compounds, 0.47% hits; in the data active means inhibition above about 45%, passing the limit was not always enough
# Neddyl conf = cullin neddylation inhibition, confirmation; shares compounds with Neddyl block; AID 652217; 1,800 compounds, 13% hits; calls only at 25 µM; TR-FRET cullin neddylation biochemical assay; in the data active means inhibition above about 40%;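 further: neddylation substrate is the cullin 1 ring ligase complex with SKP2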
# * hit, by the source's call; i = inactive; x = no result given; + = active, no number. Shown are actives, neighbours in structure and some others; about 1.6% of the full set was active somewhere.
SMILES,Neddyl block,DNA FID counter,RAD52 anneal inh,RAD54 branch,Apaf-1 inh,UBC13 inh,Neddyl conf
CC(C)=C(C#N)c1nc2ccccc2s1,i,-7.1,x,-5.4,-8.7,5.9,x
CCc1ccc(/C=C(\Cl)c2nc3cc(Cl)ccc3c(=O)[nH]2)cc1,i,1.1,x,x,14.2,6.6,x
CC(C)NC(=O)N[C@@H]1CC[C@@H](CCn2cc(-c3ccccc3)nn2)O[C@@H]1CO,x,x,16.9,-2.8,x,x,x
Cc1cc(C)c2c(N)c(C(=O)c3ccccc3)sc2n1,+,-2.9,-17.1,-0.8,-0.3,3.0,+
Clc1ccc(-c2ccc(-c3nn4c(-c5ccco5)nnc4s3)o2)cc1,+,-7.5,x,3.9,27.3,25.7,i
O=C(C[C@H]1CC[C@@H](NS(=O)(=O)c2ccc(F)cc2)[C@@H](CO)O1)NC1CCC1,x,x,11.1,-10.4,x,x,x
CCC(=O)Nc1ccc2c(c1)OC[C@@H](C)N(CCc1ccccc1)C[C@H](C)[C@H](OC)CN(C)C2=O,x,x,-1.6,x,x,x,x
Clc1ccccc1-c1nnc2sc(-c3ccncc3)nn12,i,-4.6,-4.8,6.8,2.3,6.2,x
COC(=O)CSc1nc2ccc(N)cc2s1,i,-6.5,-18.0,-0.9,-20.9,3.5,x
CC(=O)Nc1cccc(-c2cc(NC=O)c3ncc(-c4ccc(C(C)=O)cc4)n3c2)c1,+,x,-10.9,-5.0,x,x,i
CCOC(=O)C1CCCN(c2cc(NCCCO)c([N+](=O)[O-])c3nonc23)C1 (stereo not drawn),x,-6.5,-7.7,x,40.5*,-18.5,x
O=C(Cc1ccccc1)N1C[C@H]2[C@@H](c3ccccc31)[C@@H](CO)N2C(=O)Cc1ccccc1,x,x,-0.6,0.3,x,x,x
Nc1ccc(C(=O)N/N=C/c2cn(Cc3cccc(F)c3)c3ccccc23)cc1,+,-18.4,-25.5,5.5,21.6,10.8,i
OCCN1CCN(c2nc3ccccc3nc2-c2ccccc2)CC1,+,6.6,-8.3,x,-3.8,-2.9,i
Oc1cc(O)cc(/C=C/c2ccc(O)c(O)c2)c1,+,x,-2.9,0.8,-8.0,15.3,x
O=C(C[C@@H]1C[C@@H]2c3cc(NC(=O)CC4CC4)ccc3O[C@@H]2[C@H](CO)O1)NCc1ccccn1,x,x,-18.0,-4.5,x,x,x
CCOC(=O)c1nn(-c2ccccc2C)c2nc(CC(C)C)c(C#N)c(=O)n12,+,-12.4,x,-13.4,4.7,11.5,i
Cc1cccn2c(=O)c3cc(C(=O)N4CCCC(C)C4)sc3nc12 (stereo not drawn),+,-33.1,5.2,-15.1,8.6,9.9,i
CO[C@H]1CN(C)C(=O)c2ccc(NC(=O)Nc3cccc(F)c3)cc2OC[C@@H](C)NC[C@H]1C,x,x,-9.2,1.0,x,x,x
CC1=NN(c2ccc(C(=O)O)cc2)C(=O)/C1=C/c1ccc(-c2ccccc2F)o1,i,-8.0,-10.8,-9.0,57.7*,-33.9,x
COc1ccccc1NC(=O)CSc1nc2c(sc3ccccc32)c(=O)n1CCN(C)C,i,0.9,33.9,-1.1,1.3,23.8,x
NCCCCCNC(=O)[C@@H]1C[C@@H]2C(=O)N[C@@H](Cc3ccccc3)C(=O)N2[C@@H]1c1ccc(O)cc1,x,x,14.6,-11.2,x,x,x
COc1ccc(NC(=O)COc2ccc3c(C)cc(=O)oc3c2)cc1S(=O)(=O)N1CCCCC1,+,x,-8.1,x,4.9,-6.3,x
CCC1CCCCN1C(=O)c1cc2c(=O)n3cccc(C)c3nc2s1 (stereo not drawn),+,-22.2,x,3.8,15.8,13.7,i
Cc1ccc(NC2=CC(=O)C(=O)c3ccccc32)c(C)c1,i,x,-3.7,-2.1,86.6*,-172.1,x
SMILES,Neddyl block,DNA FID counter,RAD52 anneal inh,RAD54 branch,Apaf-1 inh,UBC13 inh,Neddyl conf
c1cc2c3c(cccc3c1)C(N1CCN(C3=Nc4cccc5cccc3c45)CC1)=N2,x,14.6,x,x,x,x,x
COC(=O)c1ccc(-c2ccc(/C=N/NC(=O)CC3(C)OCCCO3)o2)cc1,+,-15.2,-7.0,-4.3,-9.1,-11.3,i
Cc1ccc2nc(-c3ccc(NC(=O)COCC(=O)O)cc3)sc2c1,+,-22.8,-15.6,-3.4,-0.4,-14.6,+
CCN1CCCC1CNC(=O)c1ccc2c(=O)n(CCOC)c(=O)[nH]c2c1 (stereo not drawn),+,-0.1,x,-19.2,5.6,8.4,i
O=C(c1ccccc1)c1ccc2ccccc2c1,i,x,1.0,-3.1,x,x,x
C[C@@H]1CN([C@H](C)CO)C(=O)c2cc(NC(=O)Nc3ccc(C(F)(F)F)cc3)ccc2O[C@@H]1CN(C)S(C)(=O)=O,x,x,-9.0,12.1,x,x,x
CC(C)c1nc2oc3c(=O)[nH]cnc3c2c2c1CCC2,+,-4.0,x,-3.4,5.5,10.6,i
CCN(CC)CCOC(=O)c1cccc(OC)c1,i,4.7,x,2.9,5.0,-0.9,x
COc1ccc(C(=O)CCC(=O)N2CCN(c3ccc(N4CCOCC4)nn3)CC2)cc1,+,-28.5,-24.9,-8.3,-8.5,11.5,x
CCOC(=O)c1nc(C)sc1-c1ccnn1S(=O)(=O)c1cccc(Cl)c1,+,-33.1,-19.9,x,-8.2,-0.6,i
COc1cc2c(cc1OC)C1=C(C#N)COCN1CC2,+,3.8,x,-12.9,15.0,20.3,i
Cc1ccccc1-c1ccc2c(c1)O[C@@H](CN(C)Cc1ccncc1)[C@H](C)CN([C@H](C)CO)S2(=O)=O,x,x,11.7,-0.9,x,x,x
CCC(=O)N1CC2(C1)[C@H](c1ccc(-c3ccc(C)cc3)cc1)[C@@H](CO)N2S(=O)(=O)CC,x,x,-21.9,x,x,x,x
CC1Cc2nc(SCC(=O)NCC3CCCO3)n(Cc3ccccc3)c(=O)c2S1 (stereo not drawn),i,-19.7,x,-7.8,4.5,-4.4,x
Cc1ccc(S(=O)(=O)Nc2ccc3c(c2)C(=O)N([C@@H](C)CO)C[C@@H](C)[C@@H](CN(C)S(C)(=O)=O)O3)cc1,x,x,-7.8,1.0,x,x,x
CCS(=O)(=O)N1Cc2cc(C(=O)O)nc(-c3cccc(-c4ccc(C#N)cc4)c3)c2[C@@H]1CCO,x,x,-11.9,x,x,x,x
COc1ccc(/C=N/Nc2nc(-c3cccnc3)nc3ccccc23)c(OC)c1,+,-8.0,-50.7,5.6,-6.3,16.8,+
C[C@H]1CN([C@@H](C)CO)C(=O)Cc2cc(N(C)C)ccc2O[C@@H]1CN(C)S(C)(=O)=O,x,x,7.4,7.9,x,x,x
Cc1ccc(-c2cc3nc(-c4ccccc4)cc(N)n3n2)cc1,+,2.9,x,0.6,-8.1,6.5,i
CCc1nnc(NC(=O)c2ccc(-c3ccccc3Cl)o2)s1,+,-1.6,x,-10.9,-0.1,8.2,x
Brc1ccc2c(c1)-c1ccccc1C1=NCCN12,i,x,35.1,80.6*,x,x,x
